# Measured values pooled from the literature.
# Compare with care: the assays were run in different laboratories.
# Read-out: cell growth or viability
Structure (SMILES),cell line,assay,setting,endpoint,result
Cn1cc(C(c2ccc(C(=O)O)cc2)c2cn(C)c3ccccc23)c2ccccc21,KG-1,,"20 µM, 48 h",inhibition,25%
COc1ccc(-c2ccc(-c3ccc(C(=N)N)nc3)s2)cc1Cl,Malme-3M,SRB,,GI50,1.78 µM
CCn1c2ccccc2c2cc(C3CC(c4cc5cccc(OC)c5oc4=O)=NN3c3cccc(Cl)c3)ccc21 (centres unmarked),NRK-52E,MTT,24 h,IC50,24.2 µM
CN1CCN(C(=O)[C@H](CCCN[C@@H]2C[C@H]2c2ccc(F)cc2)NC(=O)c2ccc(-n3ccnn3)cc2)CC1,MOLM-13,resazurin,96 h,EC50,0.00538 µM
CCn1c2ccccc2c2cc(C3CC(c4cc5cccc(OC)c5oc4=O)=NN3C(N)=O)ccc21 (centres unmarked),NRK-52E,MTT,24 h,IC50,40.3 µM
CC(C)n1cc(C(c2ccc(/C=C/C(=O)O)s2)c2cn(C(C)C)c3ccccc23)c2ccccc21,KG-1,,"5 µM, 48 h",inhibition,12%
COc1cc(-c2ccc(-c3ccc(C(=N)N)nc3)s2)cc(OC)c1OC,Malme-3M,SRB,,GI50,1.53 µM
Cn1cc(C(c2ccc(/C=C/C(=O)O)s2)c2cn(C)c3ccccc23)c2ccccc21,KG-1,,"20 µM, 48 h",inhibition,7%
C/C(=N\NC(=O)c1cccc(S(=O)(=O)N2CCN(C)CC2)c1)c1cc(Cl)ccc1O,MOLM-13,resazurin,96 h,EC50,0.285 µM
COc1ccccc1S(=O)(=O)Nc1ccc2c(c1)CN(C)C(=O)N2,PL-21,ATP luminescence,,GI50,10 µM
COc1cccc(Oc2ccccc2NC(=O)CNC(=O)c2cccc3ccccc23)c1,Malme-3M,SRB,48 h,GI50,17 µM
